This is an account of results in ChEMBL document CHEMBL5331128, “Alicyclic Ring Size Variation of 4-Phenyl-2-naphthoic Acid Derivatives as P2Y14 Receptor Antagonists” (J Med Chem, 2023).

The target in one data set is T1, P2Y purinoceptor 14 (Homo sapiens, UniProt Q15391).
T1 sequence (Q15391 whole entry): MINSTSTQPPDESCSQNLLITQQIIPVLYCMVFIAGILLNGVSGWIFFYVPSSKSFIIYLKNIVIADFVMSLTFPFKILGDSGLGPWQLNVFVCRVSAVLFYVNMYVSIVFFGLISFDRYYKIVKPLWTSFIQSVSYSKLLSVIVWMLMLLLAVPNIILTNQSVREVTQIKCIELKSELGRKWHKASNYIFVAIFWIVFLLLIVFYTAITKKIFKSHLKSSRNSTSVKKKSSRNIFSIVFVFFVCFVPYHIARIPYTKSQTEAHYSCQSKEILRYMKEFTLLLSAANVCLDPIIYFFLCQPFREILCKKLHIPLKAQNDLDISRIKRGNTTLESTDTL
Kind of data set: Displacement of fluorescent tracer 4-(4-(1-(4-(1-(6-(3-carboxylato-4-(3-iminio-3H-xanthen-9-yl)benzamido)hexyl)-4,5-dihydro-1H-pyrrol-3-yl)butyl)piperidin-1-ium-4-yl)phenyl)-7-(4-(trifluoromethyl)phenyl)-2-naphthoate from human P2Y14R stably expressed in CHO cells assessed as inhibition constant by flow cytometry. It counts as cell-based. Put shortly:
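Whole-cell competitive binding: CHO cells expressing hP2Y14R (or HEK-293 cells expressing mP2Y14R) incubated with AlexaFluor488-labelled antagonist tracer at 20 nM.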
On the technique in general: In flow cytometry, cells or beads pass a laser one at a time.

Data set [1] is described as follows: Half life in Wistar rat at 10 mg/kg, ip and measured upto 24 hrs. The format is ADME, organism-based. The note with it: in vivo.
For another data set, the target named is Cytochrome P450 2C19 (Homo sapiens, UniProt P33261). Nature of the data set: Inhibition of CYP2C19 (unknown origin). The format is ADME.
A further data set deals with Cytochrome P450 2D6 (Homo sapiens, UniProt P10635). Nature of the data set: Inhibition of CYP2D6 (unknown origin). The format is ADME.
Data set [2] can be described thus: Microsomal stability in rat liver microsomes assessed as half life. It counts as ADME, Microsome.
A short description of data set [3]: Solubility of compound in pH 4.0 incubated for 20 hrs by pION method. It counts as physicochemical. The note with it: buffer, pH 4, 20 h. In outline: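 pION method: 5 mM DMSO stocks diluted 1:100 into pION buffer at pH 4.0 or 7.4, incubated 20 h. Undissolved material removed by centrifugation at 14,000 rpm for 20 min, then supernatant mixed 1:1 with n-propanol. […] Mean ± SD reported.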

Values after ≈ are worked out from the molar mass of the structure shown.

Sequence of Cytochrome P450 2C19 (P33261 whole entry): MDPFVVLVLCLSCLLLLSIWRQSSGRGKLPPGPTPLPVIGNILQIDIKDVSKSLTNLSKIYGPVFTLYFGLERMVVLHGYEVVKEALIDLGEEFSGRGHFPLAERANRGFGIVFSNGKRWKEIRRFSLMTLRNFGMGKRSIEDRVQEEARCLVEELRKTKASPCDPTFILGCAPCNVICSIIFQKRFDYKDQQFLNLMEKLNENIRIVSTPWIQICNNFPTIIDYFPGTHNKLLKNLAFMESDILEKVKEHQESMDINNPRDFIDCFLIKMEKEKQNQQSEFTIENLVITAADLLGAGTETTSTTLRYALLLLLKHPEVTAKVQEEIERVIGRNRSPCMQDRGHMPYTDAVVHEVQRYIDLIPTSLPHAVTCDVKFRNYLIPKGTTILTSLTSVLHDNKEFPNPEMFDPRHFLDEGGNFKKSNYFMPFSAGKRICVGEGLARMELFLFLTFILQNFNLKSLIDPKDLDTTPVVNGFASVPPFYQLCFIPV
Sequence of Cytochrome P450 2D6 (P10635 whole entry): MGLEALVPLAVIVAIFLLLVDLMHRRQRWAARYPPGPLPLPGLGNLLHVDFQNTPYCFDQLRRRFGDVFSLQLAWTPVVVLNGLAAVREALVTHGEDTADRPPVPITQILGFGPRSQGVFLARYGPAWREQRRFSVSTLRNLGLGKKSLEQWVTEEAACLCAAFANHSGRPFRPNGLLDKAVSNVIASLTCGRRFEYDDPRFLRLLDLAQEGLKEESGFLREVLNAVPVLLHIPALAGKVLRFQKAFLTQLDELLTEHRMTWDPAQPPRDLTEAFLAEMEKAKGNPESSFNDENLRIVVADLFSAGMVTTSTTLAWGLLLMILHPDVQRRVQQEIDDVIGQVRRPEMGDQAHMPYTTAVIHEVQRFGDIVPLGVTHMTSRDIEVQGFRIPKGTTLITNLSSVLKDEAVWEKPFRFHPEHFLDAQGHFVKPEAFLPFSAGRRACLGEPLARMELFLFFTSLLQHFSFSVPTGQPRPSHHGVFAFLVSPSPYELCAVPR

As for `O=C(O)c1cc(-c2ccc([C@]3(O)[C@@H]4CNC[C@H]3C4)cc2)c2ccc(-c3ccc(C(F)(F)F)cc3)cc2c1`, at P2Y purinoceptor 14, the Ki (commonly a dissociation constant, usually derived from enzyme kinetics or from competition with a known ligand) is 0.00344 µM. Besides, the t1/2 in data set [1] was 4.15 h; in data set [2] it was 5.7 h. Besides, the IC50 at Cytochrome P450 2C19 and against Cytochrome P450 2D6 was greater than 30 µM in each case. In data set [3], the solubility – broadly, how much of the substance goes into solution per volume – was 7.1 µg/mL (≈ 14.1 µM).
